Reference: ChEMBL document CHEMBL1123133, “1H-2-Benzopyran-1-one derivatives, microbial products with pharmacological activity. Conversion into orally active derivatives with antiinflammatory and antiulcer activities” (J Med Chem, 1985)

Key:
[1] = Lipid solubility measured as chloroform-water partition coefficient; format: physicochemical
How it was run: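 Partition between chloroform and 10 mM phosphate buffer pH 7.5 (1:1 volume); drug at 1 mg/mL initially in aqueous phase, shaken 20 min at 20 °C, centrifuged, both phases quantified by HPLC. HCl salts used.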

[2] = Solubility in phosphate buffer, tested as a HCl salt; format: physicochemical
How it was run: (§1)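 HCl salts suspended in excess in water or 10 mM phosphate buffer pH 7.5, sonicated 10 min at 20 °C to saturation, centrifuged; supernatant quantified by HPLC.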

Rattus norvegicus [3] = test: Concentration 5d detected in blood of rat 3 hr after an oral dose of 200 mg/kg of the compound; format: ADME, organism-based; design: dose 200 mg/kg, route oral; details: in vivo
How it was run: (§2)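 Male Wistar rats (120–160 g), 5–7 per group, fasted 24 h, given 200 mg/kg orally as aqueous HCl salt formulation (drug/glycerin/HCO-60 1/12/0.05 by weight). Jugular blood taken under ether at 1 or 3 h into citric acid; plasma deproteinized with ethanol (acetone for 5d) and analysed by C18 HPLC at 254 nm. Values recovery-corrected, mean of 6–7 rats.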

Rattus norvegicus [4] = test: Concentration 5d detected in blood of rat 1 hr after an oral dose of 200 mg/kg of the compound; format: ADME, organism-based; design: dose 200 mg/kg, route oral; details: in vivo; how it was run: as §2
Rattus norvegicus [5] = test: Gastroprotective activity as % protection against stress ulcers in 5 rats after an oral dose of 12.5 mg/kg; format: functional
How it was run: (§3)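 Stress ulcer by restraint and water immersion: male Wistar rats (160–180 g), fasted 24 h, given test compound po or ip as HCl salt in aqueous glycerin/HCO-60 formulation (1/12/0.05 by weight). Vehicle-only controls. After 1 h, restrained in net cage and immersed in 21 °C water for 6 h. Percent ulcer inhibition calculated; five rats per dose.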

[6] = Solubility in water, tested as a HCl salt; format: physicochemical; details: read-out: S; how it was run: as §1
Rattus norvegicus [7] = test: Concentration 6d detected in blood of rat 3 hr after an oral dose of 200 mg/kg of the compound; format: ADME, organism-based; design: dose 200 mg/kg, route oral; details: in vivo; how it was run: as §2
Rattus norvegicus [8] = test: Gastroprotective activity as % protection against stress ulcers in 5 rats after an oral dose of 25 mg/kg; format: functional; how it was run: as §3
Rattus norvegicus [9] = test: Gastroprotective activity as % protection against stress ulcers in 5 rats after an intraperitoneal dose of 50 mg/kg; format: functional; how it was run: as §3
Rattus norvegicus [10] = test: Concentration 6d detected in blood of rat 1 hr after an oral dose of 200 mg/kg of the compound; format: ADME, organism-based; design: dose 200 mg/kg, route oral; details: in vivo; how it was run: as §2
Rattus norvegicus [11] = test: Gastroprotective activity as % protection against stress ulcers in 5 rats after an oral dose of 50 mg/kg; format: functional; how it was run: as §3
Rattus norvegicus [12] = test: Concentration 1 detected in blood of rat 3 hr after an oral dose of 200 mg/kg; ND is Not Detected.; format: ADME, organism-based; design: dose 200 mg/kg, route oral; details: in vivo; how it was run: as §2
Rattus norvegicus [13] = test: Gastroprotective activity as % protection against stress ulcers in 5 rats after an oral dose of 100 mg/kg; format: functional; how it was run: as §3
Rattus norvegicus [14] = test: Gastroprotective activity as % protection against stress ulcers in 5 rats after an intraperitoneal dose of 25 mg/kg; format: functional; how it was run: as §3
Rattus norvegicus [15] = test: % recovery of the compound, compound 1 and compound 6a from whole blood of 7 wistar rats after an oral dose of the compound; format: ADME, organism-based; details: in vivo
Rattus norvegicus [16] = test: Concentration 1 detected in blood of rat 1 hr after an oral dose of 200 mg/kg of the compound; ND is Not Detected.; format: ADME, organism-based; design: dose 200 mg/kg, route oral; details: in vivo; how it was run: as §2
Rattus norvegicus [17] = test: Concentration detected in blood of rat 3 hr after an oral dose of 200 mg/kg; ND is Not Detected; format: ADME, organism-based; design: dose 200 mg/kg, route oral; details: in vivo; how it was run: as §2
Rattus norvegicus [18] = test: Gastroprotective activity as % protection against stress ulcers in 5 rats after an intraperitoneal dose of 12.5 mg/kg; format: functional; how it was run: as §3
Rattus norvegicus [19] = test: % recovery from whole blood of 7 wistar rats after an oral dose of the compound; format: ADME, organism-based; details: in vivo
Rattus norvegicus [20] = test: Concentration 6e detected in blood of rat 1 hr after an oral dose of 200 mg/kg of the compound; format: ADME, organism-based; design: dose 200 mg/kg, route oral; details: in vivo; how it was run: as §2
Rattus norvegicus [21] = test: Concentration 5e detected in blood of rat 3 hr after an oral dose of 200 mg/kg of the compound; format: ADME, organism-based; design: dose 200 mg/kg, route oral; details: in vivo; how it was run: as §2
Rattus norvegicus [22] = test: Concentration 1 detected in blood of rat 1 hr after an oral dose of 200 mg/kg; ND is Not Detected.; format: ADME, organism-based; design: dose 200 mg/kg, route oral; details: in vivo; how it was run: as §2
Rattus norvegicus [23] = test: Concentration 6e detected in blood of rat 3 hr after an oral dose of 200 mg/kg of the compound; format: ADME, organism-based; design: dose 200 mg/kg, route oral; details: in vivo; how it was run: as §2
Rattus norvegicus [24] = test: Concentration 5e detected in blood of rat 1 hr after an oral dose of 200 mg/kg of the compound; format: ADME, organism-based; design: dose 200 mg/kg, route oral; details: in vivo; how it was run: as §2
Cavia porcellus = test: Antiinflammatory activity evaluated as Minimum effective oral dose that inhibits dextran UV erythema in guinea pig; format: functional
Rattus norvegicus [25] = test: Concentration 5c detected in blood of rat 1 hr after an oral dose of 200 mg/kg of the compound; format: ADME, organism-based; design: dose 200 mg/kg, route oral; details: in vivo
How it was run: (§4)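 Male Wistar rats (120–160 g, 5–7 per group) fasted 24 h, then given 200 mg/kg orally as the HCl salt in a glycerin/HCO-60 formulation (drug/glycerin/HCO-60 1/12/0.05 by weight) in aqueous solution. At 1 or 3 h, jugular blood was citrated and plasma was ethanol-deproteinized, then analysed by reverse-phase HPLC at 254 nm. Values were recovery-corrected from blood spiked at 50 μg/mL and are means of 6–7 rats.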

Rattus norvegicus [26] = test: Concentration 6c detected in blood of rat 3 hr after an oral dose of 200 mg/kg of the compound; format: ADME, organism-based; design: dose 200 mg/kg, route oral; details: in vivo; how it was run: as §4
Rattus norvegicus [27] = test: Antiinflammatory activity evaluated as Minimum effective oral dose that inhibits carrageenan paw edema in rat; format: functional
[28] = Acute toxicity evaluated as oral lethal dose in rat; format: organism-based; details: in vivo
How it was run: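 Oral dosing of male Wistar rats (120-140 g), given as HCl salt; LD50 derived from mortality over 7 days.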

Rattus norvegicus [29] = test: Concentration 6c detected in blood of rat 1 hr after an oral dose of 200 mg/kg of the compound; format: ADME, organism-based; design: dose 200 mg/kg, route oral; details: in vivo; how it was run: as §4
Rattus norvegicus [30] = test: Antiinflammatory activity evaluated as Minimum effective oral dose that inhibits adjuvant arthritis in rats; format: functional
How it was run: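 Adjuvant arthritis: male Sprague-Dawley rats (180–200 g), 8–10 per group, injected in right hind paw with Mycobacterium butyricum powder in corn oil (0.6 mg/0.1 mL). Oral dosing started 1 h after adjuvant, then daily for 18 days; observed 28 days. Minimum effective dose recorded.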

Rattus norvegicus [31] = test: Concentration 5c detected in blood of rat 3 hr after an oral dose of 200 mg/kg of the compound; format: ADME, organism-based; design: dose 200 mg/kg, route oral; details: in vivo; how it was run: as §4
Rattus norvegicus [32] = test: Antiinflammatory activity evaluated as Minimum effective oral dose that inhibits bradykinin paw edema in rat; format: functional
Rattus norvegicus [33] = test: Antiinflammatory activity evaluated as Minimum effective oral dose that inhibits dextran paw edema in rat; format: functional

Compound | P [1] | solubility [2] [µg/mL] | solubility [6] [µg/mL] | Concentration (Rattus norvegicus [12]) | Recovery (Rattus norvegicus [15]) [%] | Protection (Rattus norvegicus [5]) [%] | Protection (Rattus norvegicus [8]) [%] | Protection (Rattus norvegicus [9]) [%] | Protection (Rattus norvegicus [11]) [%] | Protection (Rattus norvegicus [13]) [%] | Protection (Rattus norvegicus [14]) [%] | Protection (Rattus norvegicus [18]) [%] | also measured
Cn1cnc2c1c(=O)[nH]c(=O)n2C [THEOBROMINE] | 0.1 | – | – | – | – | – | – | – | – | – | – | – | –
CC(C)C[C@H](NC(=O)[C@@H](O)[C@@H](O)[C@@H](N)CC(=O)O)[C@@H]1Cc2cccc(O)c2C(=O)O1 | – | – | – | – | – | – | 0 | 94 | 0 | 17 | 100 | 78 | Concentration (Rattus norvegicus [16]): Not detected; Concentration (Rattus norvegicus [17]): Not detected; Recovery (Rattus norvegicus [19]): 50%
CNCC(=O)O [SARCOSINE] | < 0.03 | – | – | – | – | – | – | – | – | – | – | – | –
CCCNC1CC(=O)OC1C(O)C(=O)NC(CC(C)C)C1Cc2cccc(O)c2C(=O)O1 (configuration not stated) | 260 | 1600 | > 100000 | – | 40 | 17 | 78 | 89 | 94 | 100 | 66 | 44 | ED50 (Cavia porcellus): 12 mg/kg; Concentration (Rattus norvegicus [25]): 14200 ng/mL; Concentration (Rattus norvegicus [26]): 3400 ng/mL; ED50 (Rattus norvegicus [27]): 124 mg/kg; LD50 [28]: 1080 mg/kg; Concentration (Rattus norvegicus [29]): 6400 ng/mL; EDmin (Rattus norvegicus [30]): 15 mg/kg; Concentration (Rattus norvegicus [31]): 3400 ng/mL; ED50 (Rattus norvegicus [32]): 69 mg/kg; ED50 (Rattus norvegicus [33]): 43 mg/kg

Continued, in another order:

P [1] | solubility [2] [µg/mL] | solubility [6] [µg/mL] | Concentration (Rattus norvegicus [12]) | Recovery (Rattus norvegicus [15]) [%] | Compound | Protection (Rattus norvegicus [5]) [%] | Protection (Rattus norvegicus [8]) [%] | Protection (Rattus norvegicus [9]) [%] | Protection (Rattus norvegicus [11]) [%] | Protection (Rattus norvegicus [13]) [%] | Protection (Rattus norvegicus [14]) [%] | Protection (Rattus norvegicus [18]) [%] | also measured
1700 | 370 | 100000 | Not detected | 30 | CCCCNC1CC(=O)OC1C(O)C(=O)NC(CC(C)C)C1Cc2cccc(O)c2C(=O)O1 (configuration not stated) | 17 | 33 | 89 | 66 | 89 | 44 | – | Concentration (Rattus norvegicus [3]): 2300 ng/mL; Concentration (Rattus norvegicus [4]): 2300 ng/mL; Concentration (Rattus norvegicus [7]): 1800 ng/mL; Concentration (Rattus norvegicus [10]): 2000 ng/mL
1900 | 330 | 7300 | Not detected | 50 | CCCCCNC1CC(=O)OC1C(O)C(=O)NC(CC(C)C)C1Cc2cccc(O)c2C(=O)O1 (configuration not stated) | – | 44 | 44 | 33 | 56 | 56 | – | Concentration (Rattus norvegicus [20]): 800 ng/mL; Concentration (Rattus norvegicus [21]): 800 ng/mL; Concentration (Rattus norvegicus [22]): Not detected; Concentration (Rattus norvegicus [23]): 600 ng/mL; Concentration (Rattus norvegicus [24]): 1200 ng/mL
